Here are results for two molecules from ChEMBL document CHEMBL3259541, “Synthesis and biological evaluation of antimetastatic agents predicated upon dihydromotuporamine C and its carbocyclic derivatives” (J Med Chem, 2014).

Series [1] has as its system L3.6pl. Put plainly: Antimetastatic activity against human L3.6PL cells injected into pancreas of immune-compromised mouse assessed as liver micrometastasis at 2.5 mg/kg,ip 5 days per week for 2 weeks after 7 days of tumor cells inoculation by Hematoxylin and eosin staining.
The subject of series [2] is L3.6pl. In words: Antimetastatic activity against human L3.6PL cells injected into pancreas of immune-compromised mouse assessed as liver micrometastasis at 2.5 mg/kg,ip 5 days per week for 2 weeks after 7 days of tumor cells inoculation by microscopically. Format: functional, organism-based. Set-up: dose 2.5 mg/kg. In short, it runs like this:
(§1)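 Nu/nu mice engrafted with human L3.6pl pancreatic tumor cells; vehicle or compound given ip 5 days/week for 2 weeks (10 injections; 2.50 mg/kg for one agent, 2.66 mg/kg equimolar for the other), n=7 per group. Livers collected at termination; micrometastasis incidence and size scored macroscopically and on sections by H&E, human Ki67 and human cytokeratin-18 immunohistochemistry.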

Series [3] can be described thus: Toxicity in immune-compromised mouse compound treated ip 5 days per week for 2 weeks. To be noted: in vivo. Format: organism-based.
Series [4] concerns polyamine transporter. In words: Selectivity ratio of IC50 for polyamine transporter deficient CHO-MG cells to IC50 for CHO cells by MTS assay. To be noted: chinese hamster, polyamine transporter deficient CHO-MG cells and CHO cells; read-out: Ratio IC50. Format: ADME, cell-based, Cricetulus griseus. In short, it runs like this: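 CHO and polyamine-transport-deficient CHO-MG* cells pretreated 24 h with 1 mM aminoguanidine, then exposed to compound for 48 h at 37 °C. Triplicate. IC50 taken as 50% growth inhibition. PTS selectivity expressed as the CHO-MG*/CHO IC50 ratio.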

Series [5] concerns L3.6pl. Put plainly: Effect on intracellular ceramide population in human L3.6PL cells assessed as sphingomyelin N23:1 level measured per mg of protein at 0.6 uM after 48 hrs incubation by mass spectrometry analysis (reference value: 0.13 +/- 0.05 nmol). Format: functional.
Series [6] deals with L3.6pl. In words: Effect on intracellular ceramide population in human L3.6PL cells assessed as sphingomyelin N24:3 level measured per mg of protein at 0.6 uM after 48 hrs incubation by mass spectrometry analysis (reference value: 0.05 +/- 0.02 nmol). Format: functional.
Series [7] relates to L3.6pl. Put plainly: Effect on intracellular ceramide population in human L3.6PL cells assessed as ceramide N22:1 level measured as contribution to total ceramide population at 0.6 uM after 48 hrs incubation by mass spectrometry analysis relative to untreated control.
For series [8], the system named is L3.6pl. In words: Effect on intracellular ceramide population in human L3.6PL cells assessed as sphingomyelin N19:0 level measured per mg of protein at 0.6 uM after 48 hrs incubation by mass spectrometry analysis (reference value: 0.01 +/- 0.01 nmol). Format: functional.
In series [9] the test system is L3.6pl. In words: Antimetastatic activity against human L3.6PL cells injected into pancreas of immune-compromised mouse assessed as liver micrometastasis at 2.5 mg/kg,ip 5 days per week for 2 weeks after 7 days of tumor cells inoculation by human Ki67 immunohistochemical staining.
Series [10] relates to Mus musculus. Put plainly: Toxicity in immune-compromised mouse assessed as adverse event at 2.5 mg/kg,ip 5 days per week for 2 weeks. Format: organism-based. The arrangement: dose 2.5 mg/kg. To be noted: in vivo.
Series [11] relates to L3.6pl. In words: Effect on intracellular ceramide population in human L3.6PL cells assessed as ceramide N16:0 to N22:1 ratio measured at 0.6 uM after 48 hrs incubation by mass spectrometry analysis (reference value: 5.8 no_unit).
Series [12] relates to L3.6pl. Put plainly: Antimetastatic activity against human L3.6PL cells injected into pancreas of immune-compromised mouse assessed as liver micrometastasis at 2.66 mg/kg,ip 5 days per week for 2 weeks after 7 days of tumor cells inoculation by microscopically. Format: functional, organism-based. The arrangement: dose 2.66 mg/kg. In short, it runs like this:
as §1

Series [13] deals with Mus musculus. In words: Toxicity in immune-compromised mouse assessed as adverse event at 2.66 mg/kg,ip 5 days per week for 2 weeks. Format: organism-based. The arrangement: dose 2.66 mg/kg. The settings on record: in vivo.
Series [14] deals with L3.6pl. In words: Antimigratory activity against human L3.6PL cells assessed as cell migration inhibition after 48 hrs incubation by wound healing assay in presence of 250 uM aminoguanidine treated 24 hrs prior compound addition. Format: functional, cell-based.
For series [15], the system named is L3.6pl. Put plainly: Antimetastatic activity against human L3.6PL cells injected into pancreas of immune-compromised mouse assessed as liver micrometastasis at 2.66 mg/kg,ip 5 days per week for 2 weeks after 7 days of tumor cells inoculation by Hematoxylin and eosin staining.
For series [16], the system named is L3.6pl. Put plainly: Antimetastatic activity against human L3.6PL cells injected into pancreas of immune-compromised mouse assessed as liver micrometastasis at 2.66 mg/kg,ip 5 days per week for 2 weeks after 7 days of tumor cells inoculation by human Ki67 immunohistochemical staining.

Activity calls are given as the source filed them. No cut-off for these calls is given here.

In the case of `Cl.NCCCNCCCN1CCCCCCCCCCCCCC1`, the outcome in [1], in series [2] and in series [9] was inactive. In series [3], this molecule returned an MTD at 2 weeks of 2.5 mg/kg. Further, in [4], the selectivity ratio stood at 1. In addition, the Activity was 0.15 nmol in [5], 0.06 nmol in series [6], 0.02 nmol in series [8] and “Non-toxic” in series [10]. The “fold change (FC)” value in series [7] is 2.8. For the same molecule, in [11], the Ratio is given as 1.1.
Consider `Cl.NCCCNCCCNCC1CCCCCCCCCCCCCC1`, for which the result in series [12], in [15] and in series [16] was Active. Moreover, the Activity entry in [13] was “Non-toxic”; in [5], 0.17 nmol; in series [6], 0.06 nmol; in [8], 0.02 nmol. The selectivity ratio in [4] stood at 1. Besides, the inhibition entry in series [14] was “Dose-dependent effect”. For the same molecule, the Ratio in series [11] came to 8.4.
